Measured values of several laboratories.
Compare with care: the assays were run in different laboratories.
Target: Phosphatidylinositol 4-phosphate 5-kinase type-1 alpha (PIP5K1A, Homo sapiens, UniProt Q99755)

Compound	test	conditions	measurement	result
COc1ccc2oc(-c3ccc4nc(N)oc4c3)c/c(=N\c3ccccc3NC(=O)CCN)c2c1	binding	1 µM	remaining binding	95%
C=CC(=O)N1CCC([C@@H]2CCNc3c(C(N)=O)c(-c4ccc(Oc5ccccc5)cc4)nn32)CC1	enzyme activity, inhibitor	1 µM	inhibition	16%
CC(C)S(=O)(=O)c1ccc2nccc(Nc3ccc4sc(C5CCCC5)nc4c3)c2c1	enzyme activity, inhibitor	1 µM	activity vs control	104%
C1=C/COCc2cc(ccc2OCCN2CCCC2)Nc2nccc(n2)-c2cccc(c2)COC/1	binding	0.1 µM	remaining binding	20%
C[C@]1(O)CCCN(c2nc(Nc3ccc(S(=O)(=O)N[C@H]4CC[C@H](CN5CCN(c6ccc(C7CCC(=O)NC7=O)cc6F)CC5)CC4)cc3F)ncc2C(F)(F)F)C1 (stereo partly shown)	binding, competition with immobilised ligand	1 µM	remaining binding	94%
CN1CCN(C(=O)c2ccc(NC(=O)Nc3ccc(N(C)c4ccnc(Nc5ccc(CS(C)(=O)=O)cc5)n4)cc3)cc2)CC1	binding	1 µM	remaining binding	9.3%
CC#CC(=O)N1CCC[C@H]1c1nc(-c2ccc(C(=O)Nc3ccccn3)cc2)c2c(N)nccn12	enzyme activity, inhibitor	1 µM	inhibition	12%
CCCCC(=O)Nc1ccc(-c2ccc3ncn(CCC)c(=O)c3c2)cn1	binding, competition with immobilised ligand	0.5 µM	remaining binding	100%
COc1ccc2[nH]c3c4[nH]c5ccc(OC)cc5c4c4c(c3c2c1)C(=O)NC4=O	binding	1 µM	remaining binding	100%
C[C@]1(O)CCCN(c2nc(Nc3ccc(S(=O)(=O)N[C@H]4CC[C@H](CN5CCN(c6ccc(C7CCC(=O)NC7=O)cc6F)CC5)CC4)cc3Cl)ncc2C(F)(F)F)C1 (stereo partly shown)	binding, competition with immobilised ligand	1 µM	remaining binding	93%
